Measured values taken from ChEMBL document CHEMBL1926515, “Synthesis and QSAR study of novel cytotoxic spiro[3H-indole-3,2'(1'H)-pyrrolo[3,4-c]pyrrole]-2,3',5'(1H,2'aH,4'H)-triones” (Eur J Med Chem, 2012).

Key:
Assay type in all cases: functional, cell-based
MCF7 = assay: Cytotoxicity against human MCF7 cells after 48 hrs by sulforhodamine B assay; settings: MCF7, 48 h
Procedure, shortened: (§1)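 Cells were seeded at 5×10^4–10^5 per well and allowed to attach for 24 h. Cells were then fixed and SRB-stained, washed with acetic acid, and the dye was recovered in Tris-EDTA for A564. Surviving fraction = OD treated/OD control. IC50 was taken as 50% growth inhibition relative to control, from mean values. Doxorubicin served as reference.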

HCT-116 = assay: Cytotoxicity against human HCT116 cells after 48 hrs by sulforhodamine B assay; settings: HCT-116, 48 h; procedure, shortened: as §1
HepG2 = assay: Cytotoxicity against human HepG2 cells after 48 hrs by sulforhodamine B assay; settings: HepG2, 48 h; procedure, shortened: as §1

`CN1CC2C(=O)N(c3ccc(Cl)cc3)C(=O)C2C12C(=O)Nc1ccccc12` (configuration not stated) was tested. Which IC50 (MCF7) did it give?
Its IC50 is 43 µM.

What about the IC50 (HCT-116) of the same compound?
The IC50 was 36.8 µM.

What about the IC50 (HepG2) of the same compound?
Its IC50 is 32.4 µM.

Which IC50 (MCF7) does the source give for `COc1ccc(N2C(=O)C3CN(C)C4(C(=O)Nc5ccccc54)C3C2=O)cc1` (configuration not stated) here?
The IC50 was 48 µM.

And the IC50 (HCT-116)?
The IC50 was 53.6 µM.

And the IC50 (HepG2)?
Its IC50 is 72.5 µM.

What does the source list for `COc1cccc2c1C(=O)c1c(O)c3c(c(O)c1C2=O)C[C@@](O)(C(=O)CO)C[C@@H]3O[C@H]1C[C@H](N)[C@H](O)[C@H](C)O1` [DOXORUBICIN]?
IC50 (HCT-116): 6.86 µM; IC50 (HepG2): 7.36 µM

Which IC50 (MCF7) does the source give for `CN1CC2C(=O)N(c3ccc(Cl)cc3)C(=O)C2C12C(=O)Nc1ccc(Cl)cc12` (configuration not stated) here?
The IC50 was 40.6 µM.

What about the IC50 (HCT-116) of the same compound?
The IC50 was 35.5 µM.

And the IC50 (HepG2)?
The IC50 was 29.2 µM.

`COc1ccc2c(c1)C1(C(=O)N2)C2C(=O)N(c3ccc(F)cc3)C(=O)C2CN1C` (configuration not stated) was tested. Which IC50 (MCF7) did it give?
The IC50 was 44 µM.

And the IC50 (HCT-116)?
Its IC50 is 31.3 µM.

What about the IC50 (HepG2) of the same compound?
The IC50 was 27.7 µM.

Which IC50 (MCF7) does the source give for `Cc1ccc(N2C(=O)C3CN(C)C4(C(=O)Nc5ccc(Cl)cc54)C3C2=O)cc1` (configuration not stated) here?
The IC50 was 49.9 µM.

What about the IC50 (HCT-116) of the same compound?
The IC50 was > 126 µM.

What about the IC50 (HepG2) of the same compound?
The IC50 was 63.2 µM.

How did the IC50 (MCF7) turn out when `CN1CC2C(=O)N(c3ccccc3)C(=O)C2C12C(=O)Nc1ccc(Cl)cc12` (configuration not stated) was run?
Its IC50 is 38.7 µM.

What about the IC50 (HCT-116) of the same compound?
The IC50 was 33 µM.

What about the IC50 (HepG2) of the same compound?
The IC50 was 33 µM.

What does the source list for `CN1CC2C(=O)N(c3ccccc3)C(=O)C2C12C(=O)Nc1ccccc12` (configuration not stated)?
IC50 (MCF7): 35.6 µM; IC50 (HCT-116): 63.7 µM; IC50 (HepG2): 32.9 µM

Which results are given for `COc1ccc2c(c1)C1(C(=O)N2)C2C(=O)N(c3ccc(Cl)cc3)C(=O)C2CN1C` (configuration not stated)?
IC50 (MCF7): 38.7 µM; IC50 (HCT-116): 47.4 µM; IC50 (HepG2): 43.4 µM

Which results are given for `COc1ccc2c(c1)C1(C(=O)N2)C2C(=O)N(c3ccc(C)cc3)C(=O)C2CN1C` (configuration not stated)?
IC50 (MCF7): 46.8 µM; IC50 (HCT-116): 46.2 µM; IC50 (HepG2): 12.2 µM

With `COc1ccc2c(c1)C1(C(=O)N2)C2C(=O)N(c3ccccc3)C(=O)C2CN1C` (configuration not stated) as the compound, how does the IC50 (MCF7) read?
The IC50 was 44.8 µM.

And the IC50 (HCT-116)?
The IC50 was 34.1 µM.

What about the IC50 (HepG2) of the same compound?
Its IC50 is 44.2 µM.

`COc1ccc(N2C(=O)C3CN(C)C4(C(=O)Nc5ccc(Cl)cc54)C3C2=O)cc1` (configuration not stated) was tested. Which IC50 (MCF7) did it give?
The IC50 was 38.1 µM.

And the IC50 (HCT-116)?
The IC50 was 41 µM.

What about the IC50 (HepG2) of the same compound?
Its IC50 is 28.9 µM.

What does the source list for `CN1CC2C(=O)N(c3ccc(F)cc3)C(=O)C2C12C(=O)Nc1ccccc12` (configuration not stated)?
IC50 (MCF7): 33.9 µM; IC50 (HCT-116): 42.4 µM; IC50 (HepG2): 87.3 µM

For `CN1CC2C(=O)N(c3ccc(F)cc3)C(=O)C2C12C(=O)Nc1ccc(Cl)cc12` (configuration not stated), which IC50 (MCF7) is on record?
Its IC50 is 89.9 µM.

And the IC50 (HCT-116)?
Its IC50 is 73.3 µM.

What about the IC50 (HepG2) of the same compound?
The IC50 was 41.1 µM.

How did the IC50 (MCF7) turn out when `Cc1ccc(N2C(=O)C3CN(C)C4(C(=O)Nc5ccccc54)C3C2=O)cc1` (configuration not stated) was run?
The IC50 was 37.6 µM.

And the IC50 (HCT-116)?
Its IC50 is 46.1 µM.

And the IC50 (HepG2)?
Its IC50 is 77.1 µM.

How did the IC50 (MCF7) turn out when `COc1ccc(N2C(=O)C3CN(C)C4(C(=O)Nc5ccc(OC)cc54)C3C2=O)cc1` (configuration not stated) was run?
Its IC50 is 42.7 µM.

And the IC50 (HCT-116)?
Its IC50 is 40.9 µM.

What about the IC50 (HepG2) of the same compound?
Its IC50 is 49.7 µM.
